This note sets out measurements from ChEMBL document CHEMBL3853320, “Discovery of Imidazoquinolines as a Novel Class of Potent, Selective, and in Vivo Efficacious Cancer Osaka Thyroid (COT) Kinase Inhibitors” (J Med Chem, 2016).

The target in data set [1] is T1, Mitogen-activated protein kinase kinase kinase 8 (Homo sapiens, UniProt P41279). The data set is described as follows: Inhibition of human COT (66 to 395 residues) expressed in Sf21 cells using 5-Fluo-Ahx-AGAGSGQLIDSNleANSFVGTR-NH2 as substrate after 60 mins by caliper microfluidic mobility shift assay.
T1 sequence (P41279 whole entry, the tested form may be a part): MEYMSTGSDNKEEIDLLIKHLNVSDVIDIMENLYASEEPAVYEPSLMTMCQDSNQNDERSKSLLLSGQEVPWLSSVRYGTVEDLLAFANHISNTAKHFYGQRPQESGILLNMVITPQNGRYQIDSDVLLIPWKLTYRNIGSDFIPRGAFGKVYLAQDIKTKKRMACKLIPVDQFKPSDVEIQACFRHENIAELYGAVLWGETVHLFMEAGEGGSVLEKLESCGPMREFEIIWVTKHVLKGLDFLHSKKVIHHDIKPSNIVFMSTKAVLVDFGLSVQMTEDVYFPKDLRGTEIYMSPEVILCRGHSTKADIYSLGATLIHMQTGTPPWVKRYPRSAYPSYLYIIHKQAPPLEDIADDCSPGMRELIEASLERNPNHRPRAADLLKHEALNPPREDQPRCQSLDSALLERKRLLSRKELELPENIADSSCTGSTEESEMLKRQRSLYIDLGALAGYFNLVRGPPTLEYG
Data set [2] addresses T1, Mitogen-activated protein kinase kinase kinase 8. Put plainly: Inhibition of COT in LPS-stimulated human PBMC assessed as reduction in ERK1/2 phosphorylation incubated for 60 mins followed by LPS stimulation for 12 mins by flow cytometric analysis. The procedure, abridged: (§1)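 Primary human PBMCs were stimulated with LPS. Read-outs were pERK, TNFα release, or p65 phosphorylation, each reported as IC50.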
A general note: Flow cytometry measures light scatter and fluorescence of single cells or particles in a stream.

For data set [3] the target is unchanged. Put plainly: Inhibition of COT in LPS-stimulated human PBMC assessed as reduction in TNFalpha release incubated for 1 hr followed by stimulation with LPS for 4 hrs by HTRF assay. The procedure, abridged: as §1
(In general: TR-FRET usually uses a lanthanide donor and a delayed reading to cut background.)

The nature of data set [4]: Octanol-water partition coefficient, log P of the compound by shake-flask method. In kind it is physicochemical.
Data set [5] can be described thus: Clearance in wild type Sprague-Dawley rat plasma at 1 mg/kg, iv. It is filed as ADME, organism-based. A digest of the protocol: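 Male wild-type Sprague–Dawley rats were given 1 mg/kg intravenously. Clearance was derived from plasma.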
The target of data set [6] is T1, Mitogen-activated protein kinase kinase kinase 8. Put plainly: Inhibition of COT in LPS-stimulated human whole blood assessed as reduction in TNFalpha release incubated for 30 mins followed by stimulation with LPS for 3 hrs by HTRF assay. In kind it is tissue-based. The procedure, abridged:
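Human whole blood was stimulated with LPS, and TNFα release was measured as IC50.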

A short description of data set [7]: Equilibrium solubility of the compound at pH 6.8 after 16 hrs by mass spectrometric analysis. It is filed as physicochemical. The following applies: buffer.
Data set [8] is described as follows: Equilibrium solubility of the compound at pH 4 after 16 hrs by mass spectrometric analysis. It is filed as physicochemical. To be noted: buffer.
Data set [9] can be described thus: Protein binding in human plasma at 5 uM after 4 hrs by rapid equilibrium dialysis method. In kind it is ADME, cell-free. To be noted: read-out: PPB (converted). On the technique in general: In equilibrium dialysis only unbound substance equilibrates across the membrane.
Data set [10] in a line: Half life in wild type Sprague-Dawley rat liver microsomes at 5 uM preincubated for 3 mins followed by NADPH addition measured after 1 hr by HPLC/MS analysis. In kind it is ADME.
The nature of data set [11]: Drug metabolism in Sprague-Dawley rat liver S9 fraction assessed as 1-(2-(1-morpholinopropan-2-ylamino)benzo[d]thiazol-6-yl)-8-(pyridin-4-yl)-1H-imidazo[4,5-c][1,7]naphthyridin-4(5H)-one metabolite formation in absence of NADPH after 5 to 120 mins by LC/MS/MS analysis. In kind it is ADME. The procedure, abridged: (§2)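 Rat or human liver S9 fractions were incubated without NADPH cofactor. Loss of parent and formation of the 4-oxo metabolite M1 were monitored.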

Data set [12] can be described thus: Metabolic stability in bile-duct cannulated Sprague-Dawley rat assessed as parent compound remaining in feces at 3 mg/kg, iv measured over 8 hrs post dose. To be noted: read-out: Stability. It is filed as ADME, organism-based. A digest of the protocol:
(§3)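 Bile-duct cannulated rats dosed in vivo. Parent and metabolites in each matrix were expressed as relative peak areas of the drug-related components detected, at the stated sampling time or collection period post dose.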

Data set [13] in a line: Metabolic stability in Sprague-Dawley rat liver microsomes assessed as parent compound remaining at 5 uM after 1 hr in presence of NADPH by HPLC/MS analysis. The following applies: read-out: Stability. It is filed as ADME.
A short description of data set [14]: Metabolic stability in bile-duct cannulated Sprague-Dawley rat assessed as parent compound remaining in blood at 3 mg/kg, iv measured 1 hr post dose. It is filed as ADME, organism-based. To be noted: read-out: Stability.
Data set [15] is described as follows: Metabolic stability in bile-duct cannulated Sprague-Dawley rat assessed as parent compound remaining in blood at 3 mg/kg, iv measured 4 hrs post dose. It is filed as ADME, organism-based. To be noted: read-out: Stability. The procedure, abridged:
as §3

Data set [16] is described as follows: Metabolic stability in bile-duct cannulated Sprague-Dawley rat assessed as parent compound remaining in bile at 3 mg/kg, iv measured over 8 hrs post dose. In kind it is ADME, organism-based. The following applies: read-out: Stability.
Data set [17] can be described thus: Metabolic stability in bile-duct cannulated Sprague-Dawley rat assessed as parent compound remaining in urine at 3 mg/kg, iv measured over 8 hrs post dose. It is filed as ADME, organism-based. The following applies: read-out: Stability. A digest of the protocol:
as §3

Data set [18] is described as follows: Drug excretion in bile-duct cannulated Sprague-Dawley rat bile at 3 mg/kg, iv. It is filed as ADME, organism-based. The following applies: read-out: Drug excretion.
Data set [19] is described as follows: Drug excretion in bile-duct cannulated Sprague-Dawley rat urine at 3 mg/kg, iv. In kind it is ADME, organism-based. The following applies: read-out: Drug excretion.
Data set [20] can be described thus: Drug excretion in bile-duct cannulated Sprague-Dawley rat kidney at 3 mg/kg, iv measured 8 hrs post dose. To be noted: in vivo. In kind it is ADME, organism-based.
Data set [21] can be described thus: Drug excretion in bile-duct cannulated Sprague-Dawley rat liver at 3 mg/kg, iv measured 8 hrs post dose. It is filed as ADME, organism-based. The following applies: in vivo.
Data set [22] in a line: Drug excretion in bile-duct cannulated Sprague-Dawley rat feces at 3 mg/kg, iv measured 8 hrs post dose. It is filed as ADME, organism-based. To be noted: read-out: Drug excretion.
Data set [23] can be described thus: Drug metabolism in human liver S9 fraction assessed as 1-(2-(1-morpholinopropan-2-ylamino)benzo[d]thiazol-6-yl)-8-(pyridin-4-yl)-1H-imidazo[4,5-c][1,7]naphthyridin-4(5H)-one metabolite formation in absence of NADPH after 5 to 120 mins by LC/MS/MS analysis. In kind it is ADME. The procedure, abridged:
as §2

Data set [24] in a line: Equilibrium solubility of the compound at pH 1 after 16 hrs by mass spectrometric analysis. In kind it is physicochemical. To be noted: buffer, pH 1, 16 h.

As a reminder, the IC50 is the concentration that gives 50% inhibition. By logP is commonly meant the decadic logarithm of the partition coefficient of the neutral form, usually between octanol and water. The low end stands for lower lipophilicity, the high end for higher lipophilicity. The term clearance denotes the volume of plasma or blood freed of the substance per unit of time. Lower therefore signals inefficient removal. What is called thermodynamic solubility is the concentration in solution at equilibrium with solid. For orientation: half-life means how long it takes for the measured level to halve. A high value points to slow loss.

Converted amounts (≈) assume the structure as drawn. Some results are limits rather than exact numbers.

Turning to `CC(CN1CCOCC1)Nc1nc2ccc(-n3cnc4cnc5cnc(-c6ccncc6)cc5c43)cc2s1` (configuration not stated), the IC50 was 9 nM in [1], 80 nM in data set [2], 70 nM in data set [3] and 600 nM in [6]. Moreover, the logP in data set [4] was 3.3. In data set [5], this compound yielded a clearance of 297 mL/min/kg. The solubility (thermodynamic) at 16 h in data set [7] was 60 µM (≈ 31.4 µg/mL); in [8], greater than 1000 µM. Besides, the fraction unbound at 4 h, 5 µM in data set [9] was 0.02. Also, the half-life at 5 µM in [10] is less than 3 min. Besides, the Drug metabolism result in data set [11] and in data set [23] was “Metabolite_Detected” in each case. The dose excreted at 8 h in [12] is 37%; in data set [16] it was 0%; in data set [17] it was 2%; in data set [22] it was 0.33%. In data set [13], the remaining at 1 h, 5 µM worked out at 16%. The remaining at 1 h in [14] was 49%. Besides, in [15], the remaining at 4 h came out at 20%. The dose excreted was found to be 0.13% in [18] and 0.04% in data set [19]. In addition, the Drug excretion in data set [20] and in data set [21] was 0.002 %ID throughout.

On to `c1ccc(-c2cc3c(cn2)ncc2ncn(-c4ccc5nc(NCCN6CCOCC6)sc5c4)c23)cc1`, for which the IC50 in [1] was 16 nM; in [2], 280 nM; in data set [3] it was 270 nM; in [6] it was 2500 nM. Further, in data set [4], the logP came out at 4.6. Further, the thermodynamic solubility at 16 h in data set [7] is less than 4 µM; in data set [8] it was greater than 1000 µM. Also, the fraction unbound at 4 h, 5 µM in data set [9] was less than 0.01. In addition, in [24], the solubility entry is “Soluble”.
